An excerpt weighted towards active compounds, which were near 1.7% of everything screened.
S1P2 antag: antagonists of human S1P2 receptor; O95136; cell-based S1P2 antagonist assay, inhibition at 5 uM; inhibition, % at 5 µM; actives 0.21% (n = 97,000); AID 736; in the data active = inhibition above about 45%;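 also: CRE beta-lactamase reporter cells expressing human S1P2 stimulated with S1P; 0% = agonist at EC80 alone and 100% = agonist plus reference antagonist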
Target sequence (O95136 whole entry, looked up): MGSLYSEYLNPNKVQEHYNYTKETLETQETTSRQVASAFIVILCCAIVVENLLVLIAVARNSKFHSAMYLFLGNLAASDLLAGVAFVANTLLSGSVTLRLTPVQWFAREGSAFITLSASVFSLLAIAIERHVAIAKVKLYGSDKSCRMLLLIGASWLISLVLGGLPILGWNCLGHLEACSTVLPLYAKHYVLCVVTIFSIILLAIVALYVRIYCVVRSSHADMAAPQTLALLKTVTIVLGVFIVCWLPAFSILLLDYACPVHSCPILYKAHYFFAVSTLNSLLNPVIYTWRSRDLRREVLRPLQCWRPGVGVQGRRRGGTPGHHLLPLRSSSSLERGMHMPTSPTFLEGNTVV
GALR2 agonist: GALR2 (human) receptor agonism | O43603 | GALR2-expressing cells, agonist activation read-out | activation, % (no concentration beside the values) | actives 0.48% (n = 140,000); in the data active = activation above about 5%, passing the limit was not always enough;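 also: 0% = vehicle buffer wells and 100% = reference agonist at full effect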
Target sequence (O43603 whole entry, looked up): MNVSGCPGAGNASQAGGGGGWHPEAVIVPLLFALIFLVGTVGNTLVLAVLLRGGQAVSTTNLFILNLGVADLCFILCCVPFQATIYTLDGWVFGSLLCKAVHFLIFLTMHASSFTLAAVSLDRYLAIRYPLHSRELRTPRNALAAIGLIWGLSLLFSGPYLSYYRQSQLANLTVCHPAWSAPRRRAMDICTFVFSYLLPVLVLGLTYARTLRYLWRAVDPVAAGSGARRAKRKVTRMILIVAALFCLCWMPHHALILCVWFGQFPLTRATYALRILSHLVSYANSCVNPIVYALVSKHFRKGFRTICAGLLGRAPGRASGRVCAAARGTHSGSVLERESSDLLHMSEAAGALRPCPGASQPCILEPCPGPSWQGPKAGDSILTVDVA
S1P2 ag: S1P2 (human) receptor agonism. O95136. S1P2-expressing cell line, agonist reporter read-out. activation, % at 4.5 µM. actives 0.46% (n = 97,000); in the data active = activation above about 16%;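 also: 0% = vehicle low control and 100% = maximal reference agonist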
EphB4 ephrin blk: antagonists of human EphB4-ephrin-B2 interaction; EphB4 LBD / TNYL-RAW-Alexa532 peptide, fluorescence polarization; inhibition, % at 7 µM; actives 0.15% (n = 97,000); AID 720;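 active = inhibition above the screen-wide mean inhibition plus 3 SD, cut at about 15% in these data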;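 also: 0% = DMSO wells and 100% = excess unlabeled TNYL-RAW peptide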
GALR2 blocker: antagonists of human galanin receptor 2 (GALR2); O43603; GALR2-expressing cells, antagonist mode; inhibition, % at 4 µM; actives 0.39% (n = 140,000); AID 828; in the data active = inhibition above about 27%;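 also: cells stimulated with galanin 1-16 at roughly its EC80; 0% = agonist challenge control and 100% = basal control without agonist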
HIV Rev-RRE inh: HIV Rev-RRE protein-RNA interaction inhibition | actives 0.79% (n = 97,000) | inhibition, % at 8 µM | Rev peptide-RRE RNA binding, FRET | P05866;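 active = inhibition above the screen-wide mean plus 3 SD, cut at about 35% in these data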;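 also: 0% = median DMSO wells and 100% = median Neomycin B control wells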
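Test system – labelled RRE RNA duplex and labelled Rev peptide · Reagent – labelled Rev peptide · Doses – one concentration, 8 µM nominal · Incubation – 5 + 15 min at 25 °C · Signal – FRET fluorescence readout · Read-out basis – % inhibition of FRET ratio versus controls · Control set – DMSO wells as 0% and neomycin B wells as 100% inhibition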
An asterisk follows results filed as active; . = not tested or not shown; [ ] = remark or other dose.

SMILES | S1P2 antag | GALR2 agonist | S1P2 ag | EphB4 ephrin blk | GALR2 blocker | HIV Rev-RRE inh
CC(=Nc1ccc(C)cc1)c1sc2ccccc2c1O | 24.5 | -3.3 | -13.7 | 8.9 | -0.8 | 43.7*
CCN1/C(=C/c2ccc3ccccc3[n+]2CC)C=Cc2ccccc21 | 81.0* | 0.2 | -1.8 | -8.3 | 24.4 | 18.4
CCOC(=O)C1=C(CSc2nc3c(cc2C#N)CN(C)CC3)OC(N)=C(C#N)C1c1ccc(F)cc1 (stereo not drawn) | -21.4 | -0.8 | -3.1 | 0.8 | 0.7 | 56.8*
CN1CCc2nc(SCC(=O)Nc3cccc(F)c3)c(C#N)c(-c3cccs3)c2C1 | 3.0 | -1.0 | -2.7 | -2.8 | -6.4 | 55.8*
Cc1nc2ncnn2c(C)c1CCC(=O)Oc1ccccc1 | 0.0 | -1.4 | -0.6 | 1.5 | 1.8 | 0.8
COc1ccc(C2C=C(c3ccccc3)Nc3nnnn32)cc1 (stereo not drawn) | -2.4 | -0.2 | -2.6 | -5.4 | -6.3 | 13.7
Cc1ccc(C)c(C(C)NC(=O)c2ccccc2Br)c1 (stereo not drawn) | . | -0.5 | . | . | 12.3 | .
Cc1cc(C)c(C#N)c(N2CCN(CCOc3ccc(Cl)cc3)CC2)n1 | 12.7 | -0.9 | -2.6 | -2.1 | -14.1 | 14.6
O=[N+]([O-])c1ccc(N/N=C/c2c[nH]c3ccccc23)c(S(=O)(=O)Nc2ccc(Cl)cc2)c1 | 9.7 | -2.5 | -5.0 | 4.5 | 2.5 | 64.6*[fluorescence artefact?]
CSc1ccc(C2NC(=O)c3c(sc4c3CCN(C)C4)N2)cc1 (stereo not drawn) | 10.1 | 2.8 | -3.5 | 0.2 | 3.4 | 84.4*
N#CC1(C#N)C2=C(CCCC2)NC(c2ccccc2)C1(C#N)C#N (stereo not drawn) | 16.1 | -2.5 | 0.2 | -0.2 | 12.2 | 46.8*
COc1cccc(CNc2cc(CSc3ccc(Cl)cc3)nc(C)n2)c1 | -9.3 | 0.9 | -6.9 | 9.0 | -4.3 | 12.4
CC(=O)c1cc2c(cc1NC(=O)c1cc(C)nn1-c1ccccc1)OCO2 | . | 14.8* | . | . | 9.2 | .
COc1cc(C(C#N)N2CCOCC2)ccc1O (stereo not drawn) | 2.4 | -1.2 | -4.7 | 6.5 | 4.4 | 1.4
COCCCn1c(SCc2nc3ccccc3c(=O)[nH]2)nc2ccccc2c1=O | -31.5 | 0.8 | 23.1* | -6.0 | -2.4 | 1.6
NS(=O)(=O)c1ccc(N2N=C(c3ccccc3)CC2c2cccc(F)c2)cc1 (stereo not drawn) | . | 5.9* | . | . | -10.8 | .
CS(=O)(=O)c1nc(-c2ccc(Br)cc2)cc(-c2ccccc2)c1C#N | 1.6 | -2.7 | 18.9* | -5.4 | -0.3 | 2.3
Cc1nn(-c2nc3ccccc3s2)c(N)c1-c1ccccc1 | 3.0 | -2.8 | 22.2* | 7.9 | 11.4 | 4.4
COc1ccc(N2CCN(CCCNS(=O)(=O)c3ccc4c(c3)oc(=O)n4C)CC2)cc1 | -5.3 | -2.1 | -8.5 | 0.2 | -2.0 | 3.4
COc1ccc(C(C(=O)OC(C)CN(C)C)c2ccccc2)cc1 (stereo not drawn) | -5.9 | -4.4 | -3.8 | -4.0 | 6.9 | 6.7
COc1ccc(S(=O)(=O)n2nc(-c3cc(OC)c(OC)c(OC)c3)cc2N)cc1OC | . | -0.4 | . | . | 9.3 | .
O=S(=O)(CC12C3C4C5C1C2C(Br)(C43)C51OCCO1)c1ccccc1 (stereo not drawn) | . | -0.4 | . | . | 0.0 | .
O=c1ccc(NS(=O)(=O)c2ccc(Cl)cc2)cn1Cc1ccc(Cl)c(Cl)c1 | 6.5 | -1.0 | -5.7 | 2.1 | -10.7 | 8.2
O=c1[nH]c2cc(Cl)ccc2n(CCNc2ncc(C(F)(F)F)cc2Cl)c1=O | 2.0 | -1.9 | -6.2 | -7.3 | -4.6 | 6.5
COc1ccc(-c2cc(C(F)(F)F)c3c(=O)n(-c4ccccc4)[nH]c3n2)cc1 | 11.8 | -1.4 | -5.8 | 5.2 | 5.5 | 0.2
SMILES | S1P2 antag | GALR2 agonist | S1P2 ag | EphB4 ephrin blk | GALR2 blocker | HIV Rev-RRE inh
CCN(C(=O)COC(=O)c1cc(-c2ccccc2)nc2c1c(C)nn2-c1ccc(C)cc1)C1CCS(=O)(=O)C1 (stereo not drawn) | . | -0.7 | . | . | 1.1 | .
Cc1nc2ccccn2c1/C(O)=C1\C(=O)C(=O)N(CCCn2ccnc2)C1c1ccncc1 (stereo not drawn) | 14.2 | -1.8 | -8.2 | 0.8 | -6.7 | 9.5
CCC(=O)n1nc(-c2ccc(Cl)cc2)nc1NCc1ccccc1 | -6.9 | -1.9 | -1.9 | -8.3 | -7.5 | 5.1
CN1CCc2c(sc3c2C(=O)NC(c2cccs2)N3)C1 (stereo not drawn) | 4.4 | 3.7 | 3.3 | 1.4 | 1.5 | 67.2*
COc1ccc(-c2cc(N)n(S(=O)(=O)c3c(F)c(F)c(F)c(F)c3F)n2)cc1OC | 14.8 | -1.7 | 6.0 | 5.9 | 28.2* | 11.1
COc1cc(/C=C/C(=O)N2CCN(CC(O)COc3ccccc3)CC2)cc(OC)c1OC (stereo not drawn) | -25.4 | -2.5 | -1.4 | 2.4 | 2.4 | 6.9
Nc1nc2sc3c(c2cc1C(=O)N1CCOCC1)CCCC3 | -0.6 | -3.8 | -8.7 | 3.5 | 13.2 | 3.9
CCc1nc(SCc2cccnc2)c2c(=O)n(C)c(=O)n(C)c2n1 | -40.3 | -0.8 | 17.1* | -5.5 | -1.9 | 2.6
COc1ccc2nc(Nc3ccc4c(c3)OCO4)sc2c1 | 2.2 | -1.4 | -9.0 | -1.9 | 7.0 | 2.3
CCC1=NN2C(=N)/C(=C\c3ccc(SCc4ccco4)o3)C(=O)N=C2S1 | 4.9 | -2.4 | -4.7 | -0.4 | -8.9 | 36.2*
COc1ccc(C2=CC(c3ccc(C)cc3)n3nnnc3N2)cc1 (stereo not drawn) | 2.4 | -3.4 | -2.4 | -1.2 | -5.1 | 46.8*
C=CCCCCCCCCC(=O)NN | -2.0 | -1.6 | -6.6 | 0.0 | -4.2 | 4.0
CCCN1C(=O)/C(=C/c2ccc(N3CCCC3)c(C)c2)NC1=S | 40.4 | -1.5 | -7.3 | 3.2 | 0.4 | 138.9*[fluorescence artefact?]
CC(=O)Nc1ccc(SCC(=O)OCC(=O)NC(=O)NCc2ccco2)cc1 | 9.5 | -2.4 | -4.9 | 16.3* | -2.3 | 6.9
Brc1ccc(C2=CC(c3cccs3)n3ncnc3N2)cc1 (stereo not drawn) | 9.9 | -1.0 | -7.2 | 5.9 | 19.4 | 134.8*[fluorescence artefact?]
N#C/C(=C\c1ccc(N2CCOCC2)cc1)c1ccccc1 | . | -0.9 | . | . | 1.1 | .
COC(=O)c1cnn(-c2cc(Oc3ccccc3)ncn2)c1N | -8.4 | -1.6 | -5.2 | -5.5 | 0.3 | 4.4
Nc1nnnn1/N=C/C=C/c1ccccc1 | . | -1.5 | . | . | -0.2 | .
CC(=O)[C@@H]1[C@@H]2C(=O)N(Cc3ccccc3)C(=O)[C@@H]2C2c3ccccc3C=CN21 (stereo partly drawn) | -4.3 | -0.8 | -7.0 | -6.9 | -15.9 | 64.2*
Cc1ccc(NC(=O)CCc2ccc(S(=O)(=O)NC3CCCCC3)cc2)cc1 | -4.8 | -2.1 | -6.2 | 6.1 | 14.0 | 8.1
CCC(=O)NC(=S)N1CCN(c2ccc([N+](=O)[O-])cc2Cl)CC1 | 20.9 | 0.2 | -7.8 | 8.3 | -15.1 | 1.2
Oc1c(C=NCc2ccc(F)cc2)[nH]c2ccc(Br)c(Cl)c12 | 7.0 | 0.4 | -3.2 | 6.3 | 11.4 | 99.0*[fluorescence artefact?]
CCN(CCO)C(=O)C12CCC(C)(C(=O)C1)C2(C)C (stereo not drawn) | -14.1 | -1.5 | -0.8 | -9.3 | 0.4 | -3.8
O=S(=O)(NC1CC2CCC1C2)c1ccc(Br)s1 (stereo not drawn) | -15.5 | -1.0 | -2.3 | 0.7 | 1.5 | 3.4
CC(C)(C)c1nnc(SCC(=O)c2ccccc2)n(N)c1=O | . | 0.0 | . | . | -3.6 | .
